In ChEMBL document CHEMBL1133633, “Anti-Helicobacter pylori agents. 4. 2-(Substituted guanidino)-4-phenylthiazoles and some structurally rigid derivatives” (2000):
≈ marks a conversion by molar mass, not a printed value.

How the values were obtained:
[1] = test system: Helicobacter pylori; assay: The lowest drug concentration that inhibited macroscopic colonial growth against Helicobacter pylori; value ranges from 0.2-0.78; assay type: functional
Method in brief: (§1)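 Agar dilution. Strains were precultured 3 days at 37 °C on Brucella agar with 3% horse serum and 2% starch, then suspended in buffered saline to McFarland No. 1. A 10²-fold dilution was spotted by multipoint replicator onto Brucella agar with 7% lysed horse blood carrying serial 2-fold drug dilutions. Plates were incubated 3 days at 37 °C under 10% CO₂. MIC is the lowest concentration preventing macroscopic colonial growth. Mean and range come from 10 strains: 8001, 8003, 8004, 8007, 8008, 8009, 8011, 9005, FP1530 and FP1532.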

[2] = species: Cavia porcellus; assay: Inhibition of histamine stimulated chronotropic response in isolated guinea pig right atrium (1*10e-6 g/mL); assay type: functional, Cardiac atrium
Method in brief: (§2)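 Guinea pig right atrial strip, under 0.3-0.6 g initial tension in Tyrode solution at 30 °C, gassed with 95% O₂-5% CO₂; beating rate recorded by transducer. Histamine hydrochloride (1 × 10^-6 g/mL) raised rate. Test compound (1 × 10^-6 g/mL) was added 30 min after histamine washout. Percent inhibition compares histamine-induced rate increases before and 30 min after dosing.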

[3] = test system: Rattus norvegicus; assay: Inhibition of histamine stimulated gastric acid secretion in lumen perfused stomach of anesthetized rats (1 mg/kg iv); assay type: functional
Method in brief: (§3)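 Male Sprague-Dawley rats (~250 g), fasted 24 h, anesthetized with urethane 1.25 g/kg ip. The opened stomach was lumen-perfused with saline, and the perfusate was titrated with 25 mM NaOH by autotitrator. Inhibition of histamine-stimulated acid output was measured after 1 mg/kg iv dosing; n = 2.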

[4] = test system: Neisseria meningitidis; assay: Antimicrobial activity was measured against Neisseria meningitidis organism.; assay type: functional
[5] = test system: Campylobacter jejuni; assay: Antimicrobial activity was measured against Campylobacter jejuni organism; Value ranges from 0.78-100; assay type: functional
[6] = test system: Clostridioides difficile; assay: Antimicrobial activity was measured against Clostridium difficile organism; Value ranges from 0.1-0.39; assay type: functional
[7] = test system: Bacteroides fragilis; assay: Antimicrobial activity was measured against B. fragilis range; Value ranges from 0.39-0.78; assay type: functional
[8] = test system: Neisseria gonorrhoeae; assay: Antimicrobial activity was measured against Neisseria gonorrhoeae organism; assay type: functional
[9] = test system: Helicobacter pylori; assay: The lowest drug concentration that inhibited macroscopic colonial growth against Helicobacter pylori; Value ranges from 1.56-25; assay type: functional; method in brief: as §1
[10] = test system: Clostridium perfringens; assay: Antimicrobial activity was measured against Clostridium perfringens organism; Value ranges from 0.78-3.13; assay type: functional
[11] = test system: Clostridioides difficile; assay: Antimicrobial activity was measured against Clostridium difficile organism.; assay type: functional
[12] = test system: Helicobacter pylori; assay: The lowest drug concentration that inhibited macroscopic colonial growth against Helicobacter pylori; value ranges from 0.0030-0.05; assay type: functional; method in brief: as §1
[13] = test system: Clostridium perfringens; assay: Antimicrobial activity was measured against Clostridium perfringens organism.; assay type: functional
[14] = test system: Campylobacter jejuni; assay: Antimicrobial activity was measured against Campylobacter jejuni organism. range is between is(12.5-50).; assay type: functional
[15] = test system: Bacteroides fragilis; assay: Antimicrobial activity was measured against Bacteroides fragilis organism.; assay type: functional
[16] = test system: Helicobacter pylori; assay: The lowest drug concentration that inhibited macroscopic colonial growth against Helicobacter pylori.; assay type: functional; method in brief: as §1
[17] = test system: Helicobacter pylori; assay: The lowest drug concentration that inhibited macroscopic colonial growth against Helicobacter pylori; value ranges from 12.5-100; assay type: functional; method in brief: as §1
[18] = test system: Clostridium perfringens; assay: Antimicrobial activity was measured against Clostridium perfringens organism; assay type: functional
[19] = test system: Campylobacter jejuni; assay: Antimicrobial activity was measured against Campylobacter jejuni organism.; assay type: functional
[20] = test system: Helicobacter pylori; assay: The lowest drug concentration that inhibited macroscopic colonial growth against Helicobacter pylori; value ranges from 0.2-0.39; assay type: functional; method in brief: as §1
[21] = test system: Helicobacter pylori; assay: Antimicrobial activity was measured against Helicobacter pylori organism. Value ranges from (0.2-0.39); assay type: functional; method in brief: as §1
[22] = test system: Helicobacter pylori; assay: The lowest drug concentration that inhibited macroscopic colonial growth against Helicobacter pylori; Value ranges from 12.5-100; assay type: functional; method in brief: as §1
[23] = test system: Helicobacter pylori; assay: Determined the lowest drug concentration that inhibited macroscopic colonial growth against Helicobacter pylori.; assay type: functional; method in brief: as §1
[24] = test system: Helicobacter pylori; assay: The lowest drug concentration that inhibited macroscopic colonial growth against Helicobacter pylori; value ranges from 1.56-3.13; assay type: functional; method in brief: as §1
[25] = test system: Bacteroides fragilis; assay: Antimicrobial activity was measured against Bacteroides fragilis; assay type: functional, organism-based
[26] = test system: Helicobacter pylori; assay: Antimicrobial activity was measured against Helicobacter pylori organism.; assay type: functional, organism-based; method in brief: as §1
[27] = test system: Helicobacter pylori; assay: The lowest drug concentration that inhibited macroscopic colonial growth against Helicobacter pylori; Value ranges from 3.13-12.5; assay type: functional; method in brief: as §1
[28] = test system: Helicobacter pylori; assay: The lowest drug concentration that inhibited macroscopic colonial growth against Helicobacter pylori; Value ranges from 6.25-50; assay type: functional; method in brief: as §1
[29] = test system: Helicobacter pylori; assay: The lowest drug concentration that inhibited macroscopic colonial growth against Helicobacter pylori; value ranges from 0.39-0.78; assay type: functional; method in brief: as §1
[30] = test system: Helicobacter pylori; assay: The lowest drug concentration that inhibited macroscopic colonial growth against Helicobacter pylori; value ranges from 6.25-25; assay type: functional; method in brief: as §1
[31] = species: Cavia porcellus; assay: Inhibition of histamine stimulated chronotropic response in isolated guinea pig right atrium; assay type: functional, Cardiac atrium; method in brief: as §2
[32] = test system: Helicobacter pylori; assay: The lowest drug concentration that inhibited macroscopic colonial growth against Helicobacter pylori; Value ranges from 0.1-0.39; assay type: functional; method in brief: as §1
[33] = test system: Rattus norvegicus; assay: Inhibition of histamine stimulated gastric acid secretion in lumen perfused stomach of anesthetized rats; assay type: functional; method in brief: as §3
[34] = test system: Helicobacter pylori; assay: The lowest drug concentration that inhibited macroscopic colonial growth against Helicobacter pylori; value ranges from 0.78-6.25; assay type: functional; method in brief: as §1
[35] = test system: Helicobacter pylori; assay: The lowest drug concentration that inhibited macroscopic colonial growth against Helicobacter pylori; value ranges from 0.00625-0.05; assay type: functional; method in brief: as §1

CC(=O)NCc1cccc(-c2csc(NC(=N)Nc3ccccc3)n2)c1 was tested, and the MIC [1] was 0.52 µg/mL (≈ 1.42 µM), the Inhibition [2] was 23% and the Inhibition [3] was 24%.

Cc1ncc([N+](=O)[O-])n1CCO [METRONIDAZOLE] gave an MIC [4] greater than 100 µg/mL, an MIC [5] of 30 µg/mL (≈ 175 µM) and an MIC [6] of 0.2 µg/mL (≈ 1.17 µM). It also gave an MIC [7] of 0.59 µg/mL (≈ 3.45 µM), an MIC [8] greater than 100 µg/mL and an MIC [9] of 5.4 µg/mL (≈ 31.6 µM). For the same molecule, the MIC [10] was 1.75 µg/mL (≈ 10.2 µM).

Work on COc1ccccc1CC/N=C(\N)Nc1nc(-c2cccc(CNC(C)=O)c2)cs1 yielded an MIC [4] greater than 100 µg/mL, an MIC [11] greater than 100 µg/mL and an MIC [12] of 0.017 µg/mL (≈ 0.0401 µM). For the same molecule, the Inhibition [2] was 72%, the Inhibition [3] was 58% and the MIC [8] was greater than 100 µg/mL. It also gave an MIC [13] greater than 100 µg/mL, an MIC [14] of 20.5 µg/mL (≈ 48.4 µM) and an MIC [15] greater than 100 µg/mL.

For CC(=O)NCc1ccc(-c2csc(N=C(N)N)n2)cc1, the MIC [16] was greater than 100 µg/mL.

CC(=O)NCc1cccc(-c2csc(N/C(N)=N/CCN(C)C)n2)c1 gave an MIC [17] of 57 µg/mL (≈ 158 µM).

With COCC/N=C(\N)Nc1nc(-c2cccc(CNC(C)=O)c2)cs1 the MIC [4] was greater than 100 µg/mL, the MIC [11] was greater than 100 µg/mL and the Inhibition [2] was 83%. For the same molecule, the MIC [18] was greater than 100 µg/mL, the Inhibition [3] was 87% and the MIC [8] was greater than 100 µg/mL. The MIC [15] was greater than 100 µg/mL, the MIC [19] was greater than 100 µg/mL and the MIC [20] was 0.32 µg/mL (≈ 0.921 µM). The MIC [21] was 0.32 µg/mL (≈ 0.921 µM).

In the case of CC(=O)NCc1ccc2c(c1)-c1nc(N=C(N)N)sc1CCO2, the MIC [22] is reported as 50 µg/mL (≈ 151 µM).

With CC[C@H]1OC(=O)[C@H](C)[C@@H](O[C@H]2C[C@@](C)(OC)[C@@H](O)[C@H](C)O2)[C@H](C)[C@@H](O[C@@H]2O[C@H](C)C[C@H](N(C)C)[C@H]2O)[C@](C)(OC)C[C@@H](C)C(=O)[C@H](C)[C@@H](O)[C@]1(C)O [CLARITHROMYCIN] the MIC [23] was 0.057 µg/mL (≈ 0.0762 µM).

Work on CC(=O)NCc1cccc(-c2csc(NC(=N)NCCC(c3ccccc3)c3ccccc3)n2)c1 yielded an MIC [24] of 2.5 µg/mL (≈ 5.17 µM).

With COc1ccc(CC/N=C(\N)Nc2nc(-c3cccc(CNC(C)=O)c3)cs2)cc1 the MIC [1] was 0.32 µg/mL (≈ 0.756 µM), the Inhibition [2] was 34% and the Inhibition [3] was 10%.

“(2,5-Dihydroxy-4,7-dioxo-[1,3,2]dioxabismepan-5-yl)-acetic acid” was tested, and the MIC [4] was 12.5 µg/mL, the MIC [11] was 50 µg/mL and the MIC [25] was 50 µg/mL. It also gave an MIC [23] of 18 µg/mL, an MIC [26] of 8.7 µg/mL and an MIC [8] of 4.7 µg/mL. It also gave an MIC [13] greater than 100 µg/mL and an MIC [19] of 7.4 µg/mL.

Molecule CCCC/N=C(\N)Nc1nc2c(s1)CCOc1ccc(CNC(C)=O)cc1-2 has an MIC [27] of 7.7 µg/mL (≈ 19.9 µM).

CC(=O)NCc1cccc(-c2csc(NC(=N)NCCO)n2)c1 showed an MIC [28] of 20 µg/mL (≈ 60 µM).

CC(=O)NCc1cccc(-c2csc(NC(=N)NCCOc3ccccc3)n2)c1 gave an Inhibition [2] of 52%, an Inhibition [3] of 18% and an MIC [29] of 0.49 µg/mL (≈ 1.2 µM).

For CC(=O)NCc1cccc(-c2csc(NC(=N)NCCC#N)n2)c1, the MIC [30] was 19.3 µg/mL (≈ 56.4 µM).

CCCC/N=C(\N)Nc1nc(-c2cccc(CNC(C)=O)c2)cs1 showed an Inhibition [31] of 84%, an MIC [32] of 0.22 µg/mL (≈ 0.637 µM) and an Inhibition [3] of 74%.

CNC(=C[N+](=O)[O-])NCCSCc1ccc(CN(C)C)o1 [RANITIDINE] gave an Inhibition [31] of 44%, an MIC [23] greater than 1600 µg/mL and an Inhibition [33] of 72%.

CC(=O)NCc1cccc(-c2csc(NC(=N)NCCOCc3ccccc3)n2)c1 was tested, and the MIC [34] was 2.5 µg/mL (≈ 5.9 µM).

CC(=O)NCc1cccc(-c2csc(NC(=N)NCc3ccccc3)n2)c1 was tested, and the MIC [35] was 0.025 µg/mL (≈ 0.0659 µM), the Inhibition [2] was 77% and the Inhibition [3] was 50%.
